# The source made the active and inactive calls. The calls are words filed in the database; no cut-off is given here.
# Experiments:
# [1] = target: T1, Cholesteryl ester transfer protein (Homo sapiens, UniProt P11597); assay: Inhibition of recombinant CETP (unknown origin) assessed as inhibition of BODIPY-labeled cholesteryl transfer to fluorescent substrate by fluorimetric assay
# T1 sequence (P11597 whole entry): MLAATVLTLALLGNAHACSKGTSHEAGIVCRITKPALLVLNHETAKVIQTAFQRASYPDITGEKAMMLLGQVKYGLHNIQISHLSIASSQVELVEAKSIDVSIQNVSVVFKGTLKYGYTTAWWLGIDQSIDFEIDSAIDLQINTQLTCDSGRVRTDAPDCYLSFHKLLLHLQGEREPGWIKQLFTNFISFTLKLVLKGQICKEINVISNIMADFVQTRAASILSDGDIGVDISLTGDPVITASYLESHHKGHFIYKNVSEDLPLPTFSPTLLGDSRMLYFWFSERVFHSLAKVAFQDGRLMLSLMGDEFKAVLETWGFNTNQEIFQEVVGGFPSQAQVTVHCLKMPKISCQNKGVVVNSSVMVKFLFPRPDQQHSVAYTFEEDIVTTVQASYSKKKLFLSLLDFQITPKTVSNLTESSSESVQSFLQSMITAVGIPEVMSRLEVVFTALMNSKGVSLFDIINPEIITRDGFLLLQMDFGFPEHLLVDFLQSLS
# Syrian golden hamster [2] = assay: In vivo inhibition of CETP in high-fat fed syrian hamster model assessed as increase in plasma HDL-cholesterol level at 30 mg/kg, po administered once daily for 5 days measured 2 hrs post last dose relative to control; assay type: functional
# How it was run: (§1)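 Male Syrian golden hamsters, 8 weeks old and about 110–120 g, fed a diet with 10% lard oil and 3% cholesterol for 4 weeks, then randomized into four groups. Oral dosing once daily for 5 days in 10% ethanol/10% hydrogenated castor oil/80% water, with a vehicle control group. Animals were fasted 16 h before bleeding. Retro-orbital blood was taken at baseline and 2 h after the last dose. Plasma HDL-C was measured on a chemistry analyser and expressed as percent change. Mean ± SEM.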
# Syrian golden hamster [3] = assay: In vivo inhibition of CETP in po dosed high-fat fed syrian hamster model assessed as increase in plasma HDL-cholesterol level administered once daily for 5 days measured 2 hrs post last dose; assay type: functional, organism-based; conditions: Mesocricetus auratus; how it was run: as §1
# [4] = Cmax in Sprague-Dawley rat at 50 mg/Kg, po; assay type: ADME; design: dose 50 mg/Kg, route oral; conditions: in vivo
# How it was run: (§2)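 Four adult male Sprague-Dawley rats, fasted 16 h, given a single oral dose of 50 mg/kg suspended in 10% ethanol/10% hydrogenated castor oil/80% water. Heparinized blood was drawn at 0.5–36 h (15 time points) and centrifuged at 3000 rpm for 15 min. Plasma was stored at -70°C until analysis.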
# [5] = Tmax in Sprague-Dawley rat at 50 mg/Kg, po; assay type: ADME; conditions: in vivo; how it was run: as §2
# [6] = Terminal half life in Sprague-Dawley rat at 50 mg/Kg, po; assay type: ADME; conditions: in vivo, read-out: beta t1/2 (converted); how it was run: as §2
# [7] = AUC in Sprague-Dawley rat at 50 mg/Kg, po; assay type: ADME; conditions: in vivo; how it was run: as §2
# Syrian golden hamster [8] = assay: In vivo inhibition of CETP in high-fat fed syrian hamster model assessed as increase in plasma HDL-cholesterol level at 50 mg/kg, po administered once daily for 5 days measured 2 hrs post last dose relative to control; assay type: functional, Mesocricetus auratus; design: scale not given: the % may be the effect or the level left; how it was run: as §1
Structure (SMILES),IC50 [1] [nM],also measured
COc1ccc(C(C)C)cc1C1=C(CN(Cc2cc(C(F)(F)F)cc(C(F)(F)F)c2)C(=O)OCC(C)C)CC(C)(C)CC1,> 50000,
COc1ccc(C(C)C)cc1C1=C(CN(Cc2cc(C(F)(F)F)cc(C(F)(F)F)c2)c2ncc(N3CCNCC3)cn2)CC(C)(C)CC1,350,
COc1ccc(C(C)C)cc1C1=C(CN(Cc2cc(C(F)(F)F)cc(C(F)(F)F)c2)c2ncc(-c3cnn(C)c3)cn2)CCCC1,930,
COc1ccc(C(C)C)cc1C1=C(CN(Cc2cc(C(F)(F)F)cc(C(F)(F)F)c2)c2ncc(OCCCC(=O)O)cn2)CC(C)(C)CC1,300,
COc1ccc(C(C)C)cc1C1=C(CN(Cc2cc(C(F)(F)F)cc(C(F)(F)F)c2)c2ncc(-c3c(C)noc3C)cn2)CC(C)(C)CC1,> 50000,
COc1ccc(C(C)C)cc1C1=C(CN(Cc2cc(C(F)(F)F)cc(C(F)(F)F)c2)C(=O)OCc2ccccc2)CC(C)(C)CC1,> 50000,
COc1ccc(C(C)C)cc1C1=C(CN(Cc2cc(C(F)(F)F)cc(C(F)(F)F)c2)c2ncc(-c3cnn(C)c3)cn2)c2ccccc2CC1,6630,
COc1ccc(C(C)C)cc1C1=C(CN(Cc2cc(C(F)(F)F)cc(C(F)(F)F)c2)c2ncc(O)cn2)CC(C)(C)CC1,3520,
COc1ccc(C(C)C)cc1C1=C(CN(Cc2cc(C(F)(F)F)cc(C(F)(F)F)c2)c2ncc(N3CCC(C(=O)O)CC3)cn2)CC(C)(C)CC1,370,
COc1ccc(C(C)C)cc1C1=C(CN(Cc2cc(C(F)(F)F)cc(C(F)(F)F)c2)c2ncc(-c3cnn(C)c3)cn2)CC(C(C)(C)C)CC1 (stereo unspecified),70,
COc1ccc(C(C)C)cc1C1=C(CN(Cc2cc(C(F)(F)F)cc(C(F)(F)F)c2)c2ncc(-c3cccs3)cn2)CC(C)(C)CC1,> 50000,
COc1cc(F)c(C(C)C)cc1-c1ccc(C(F)(F)F)cc1CN1C(=O)O[C@H](c2cc(C(F)(F)F)cc(C(F)(F)F)c2)[C@@H]1C,,Activity (Syrian golden hamster [2]; Mesocricetus auratus): Active
COc1ccc(C(C)C)cc1C1=C(CN(Cc2cc(C(F)(F)F)cc(C(F)(F)F)c2)c2ncc(N3CCC(NC(C)=O)CC3)cn2)CC(C)(C)CC1,520,
COC(=O)COc1cnc(N(CC2=C(c3cc(C(C)C)ccc3OC)CCC(C)(C)C2)Cc2cc(C(F)(F)F)cc(C(F)(F)F)c2)nc1,910,
COc1ccc(C(C)C)cc1C1=C(CN(Cc2cc(C(F)(F)F)cc(C(F)(F)F)c2)c2ncc(-c3cnn(C)c3)cn2)CCCCC1,1620,
COC(=O)N(CC1=C(c2cc(C(C)C)ccc2OC)CCC(C)(C)C1)Cc1cc(C(F)(F)F)cc(C(F)(F)F)c1,21000,
COc1ccc(C(C)C)cc1C1=C(CN(Cc2cc(C(F)(F)F)cc(C(F)(F)F)c2)c2ncc(OCCO)cn2)CC(C)(C)CC1,190,
COc1ccc(C(C)C)cc1C1=C(CN(Cc2cc(C(F)(F)F)cc(C(F)(F)F)c2)c2ncc(N3CCC(N)CC3)cn2)CC(C)(C)CC1,170,
CCC1CCC(c2cc(C(C)C)ccc2OC)=C(CN(Cc2cc(C(F)(F)F)cc(C(F)(F)F)c2)c2ncc(-c3cnn(C)c3)cn2)C1 (stereo unspecified),80,
COc1ccc(C(C)C)cc1C1=C(CN(Cc2cc(C(F)(F)F)cc(C(F)(F)F)c2)c2ncc(-c3cnn(C)c3)cn2)CCC1,2760,
COc1ccc(C(C)C)cc1C1=C(CN(Cc2cc(C(F)(F)F)cc(C(F)(F)F)c2)c2ncc(N3CCN(C)CC3)cn2)CC(C)(C)CC1,2070,
COc1ccc(C(C)C)cc1C1=C(CN(Cc2cc(C(F)(F)F)cc(C(F)(F)F)c2)c2ncc(Br)cn2)CC(C)(C)CC1,> 50000,
COc1ccc(C(C)C)cc1C1=C(CN(Cc2cc(C(F)(F)F)cc(C(F)(F)F)c2)c2ncc(OCC(=O)O)cn2)CC(C)(C)CC1,360,
COc1ccc(C(C)C)cc1C1=C(CN(Cc2cc(C(F)(F)F)cc(C(F)(F)F)c2)c2ncc(-c3cnn(C)c3)cn2)CCc2ccccc21,220,
COc1ccc(C(C)C)cc1C1=C(CN(Cc2cc(C(F)(F)F)cc(C(F)(F)F)c2)c2ncc(N3CCOCC3)cn2)CC(C)(C)CC1,860,
COc1ccc(C(C)C)cc1C1=C(CN(Cc2cc(C(F)(F)F)cc(C(F)(F)F)c2)c2ncc(-c3cnn(C)c3)cn2)CC(C)(C)CC1,70,Activity (Syrian golden hamster [3]): Dose-dependent effect; Cmax [4]: 697 ng/mL; Tmax [5]: 2.5 h; half-life [6]: 11.1 h; AUC [7]: 6990 ng·h/mL; Activity (Syrian golden hamster [2]): 9.3%; Activity (Syrian golden hamster [8]): 27.9%
COc1ccc(C(C)C)cc1C1=C(CN(Cc2cc(C(F)(F)F)cc(C(F)(F)F)c2)c2ncc(-c3cnn(C)c3)cn2)CC(C)CC1 (stereo unspecified),60,
COc1ccc(C(C)C)cc1C1=C(CN(Cc2cc(C(F)(F)F)cc(C(F)(F)F)c2)c2ncc(-c3ccnn3C)cn2)CC(C)(C)CC1,> 50000,
COCCOc1cnc(N(CC2=C(c3cc(C(C)C)ccc3OC)CCC(C)(C)C2)Cc2cc(C(F)(F)F)cc(C(F)(F)F)c2)nc1,420,
